One block for each compound: values may come before it.
Columns and labels:
[1] = Inhibition of hedgehog signaling pathway in mouse NIH/3T3 cells by Gli1-luciferase reporter gene assay; type: cell-based; settings: NIH3T3
[2] = (§1) Volume of distribution at steady state in Sprague-Dawley rat at 1 mg/kg, iv; type: ADME, organism-based; set-up: dose 1 mg/kg, route intravenous; settings: Sprague-Dawley, in vivo, read-out: Vdss
In short: (§2)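 SD rats given a single 1 mg/kg iv dose in 5% DMA + 5% Tween-80. Plasma concentration–time data were analysed by a noncompartmental approach.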

[3] = Clearance in Sprague-Dawley rat at 5 mg/kg, po; type: ADME, organism-based; set-up: dose 5 mg/kg, route oral; settings: in vivo
In short: (§3)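 SD rats dosed orally at 5 mg/kg in 0.5% HPMC + 0.3% Tween-80 (pH 2.8). Blood samples (n = 3) were centrifuged at 4000 rpm for 5 min at 4 °C. Plasma concentration–time data were analysed noncompartmentally.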

[4] = AUC in Sprague-Dawley rat at 1 mg/kg, iv; type: ADME, organism-based; set-up: dose 1 mg/kg, route intravenous; settings: plasma; in short: as §2
[5] = AUC in Sprague-Dawley rat at 5 mg/kg, po; type: ADME, organism-based; set-up: dose 5 mg/kg, route oral; settings: plasma; in short: as §3
[6] = Half life in Sprague-Dawley rat at 1 mg/kg, iv; type: ADME, organism-based; set-up: dose 1 mg/kg, route intravenous; settings: in vivo; in short: as §2
[7] = Cmax in Sprague-Dawley rat at 5 mg/kg, po; type: ADME, organism-based; set-up: dose 5 mg/kg, route oral; settings: in vivo; in short: as §3
[8] = Clearance in Sprague-Dawley rat at 1 mg/kg, iv; type: ADME, organism-based; set-up: dose 1 mg/kg, route intravenous; settings: in vivo; in short: as §2
[9] = Half life in Sprague-Dawley rat at 5 mg/kg, po; type: ADME, organism-based; set-up: dose 5 mg/kg, route oral; settings: in vivo; in short: as §3
Rattus norvegicus [10] = assay: Volume of distribution at steady state in Sprague-Dawley rat at 5 mg/kg, po; type: ADME, organism-based; set-up: dose 5 mg/kg, route oral; settings: in vivo; in short: as §3
[11] = Cmax in Sprague-Dawley rat at 1 mg/kg, iv; type: ADME, organism-based; set-up: dose 1 mg/kg, route intravenous; settings: in vivo; in short: as §2
[12] = Ratio of GDC-0449 IC50 to compound IC50 for hedgehog signaling pathway in mouse NIH/3T3 cells by Gli1-luciferase reporter gene assay; type: cell-based
[13] = (§4) Mean residence time (0 to t) in Sprague-Dawley rat at 1 mg/kg, iv; type: ADME, organism-based; set-up: dose 1 mg/kg, route intravenous; settings: Sprague-Dawley, in vivo; in short: as §2
[14] = Mean residence time (0 to t) in Sprague-Dawley rat at 5 mg/kg, po; type: ADME, organism-based; set-up: dose 5 mg/kg, route oral; settings: in vivo; in short: as §3
[15] = Oral bioavailability in Sprague-Dawley rat at 5 mg/kg; type: ADME, organism-based; settings: in vivo
In short: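 Oral dosing of SD rats at 5 mg/kg in 0.5% HPMC + 0.3% Tween-80 (pH 2.8), with blood samples n = 3, alongside iv dosing at 1 mg/kg in 5% DMA + 5% Tween-80. Plasma concentration–time data were analysed noncompartmentally.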

Rattus norvegicus [16] = assay: as §4; type: ADME, organism-based; set-up: dose 1 mg/kg, route intravenous; settings: in vivo; in short: as §2
Rattus norvegicus [17] = assay: as §1; type: ADME, organism-based; set-up: dose 1 mg/kg, route intravenous; settings: in vivo; in short: as §2

- IC50 [1]: 19.5 nM
Compound: Cc1ccc(CN2CCC(N3CCCCC3)CC2)cc1NC(=O)c1ccc(Nc2ncc(C)c(-c3ccc(OC(F)(F)F)cc3)n2)cc1

- IC50 [1]: 0.45 nM
- Vd [2]: 20 L/kg
- CL/F [3]: 51.9 mL/min/kg
- AUC [4]: 580 ng·h/mL
- AUC [5]: 1300 ng·h/mL
- half-life [6]: 9.2 h
- Cmax [7]: 94 ng/mL
- clearance [8]: 24.9 mL/min/kg
- half-life [9]: 9.5 h
- Vdss (Rattus norvegicus [10]): 42.9 L/kg
- Cmax [11]: 300 ng/mL
- MRT last [13]: 7.4 h
- MRT last [14]: 9.7 h
- bioavailability [15]: 44.4%
Compound: Cc1ccc(CN2C[C@@H](C)O[C@@H](C)C2)cc1NC(=O)c1ccc(Nc2ncc(C)c(-c3ccc(OC(F)(F)F)cc3)n2)cc1
- Ratio IC50 [12]: 7

- IC50 [1]: 0.28 nM
Compound: Cc1ccc(CN2CCC(=O)CC2)cc1NC(=O)c1ccc(Nc2ncc(C)c(-c3ccc(OC(F)(F)F)cc3)n2)cc1

- IC50 [1]: 2.5 nM
Compound: Cc1ccc(CNCc2ccco2)cc1NC(=O)c1ccc(Nc2ncc(C)c(-c3ccc(OC(F)(F)F)cc3)n2)cc1

- IC50 [1]: 0.89 nM
Compound: Cc1ccc(CN(C)C(C)C)cc1NC(=O)c1ccc(Nc2ncc(C)c(-c3ccc(OC(F)(F)F)cc3)n2)cc1

- IC50 [1]: 0.59 nM
Compound: Cc1ccc(CN(C)C)cc1NC(=O)c1ccc(Nc2ncc(C)c(-c3ccc(OC(F)(F)F)cc3)n2)cc1

- IC50 [1]: 1.1 nM
Compound: Cc1ccc(CNCCO)cc1NC(=O)c1ccc(Nc2ncc(C)c(-c3ccc(OC(F)(F)F)cc3)n2)cc1

- IC50 [1]: 0.77 nM
Compound: CCN1CCN(Cc2ccc(C)c(NC(=O)c3ccc(Nc4ncc(C)c(-c5ccc(OC(F)(F)F)cc5)n4)cc3)c2)CC1

- IC50 [1]: 1.1 nM
Compound: Cc1ccc(CNc2ccccc2)cc1NC(=O)c1ccc(Nc2ncc(C)c(-c3ccc(OC(F)(F)F)cc3)n2)cc1

- IC50 [1]: 0.23 nM
Compound: CCN(CC)Cc1ccc(C)c(NC(=O)c2ccc(Nc3ncc(C)c(-c4ccc(OC(F)(F)F)cc4)n3)cc2)c1

- IC50 [1]: 21.2 nM
Compound: Cc1ccc(CN2CCC(O)CC2)cc1NC(=O)c1ccc(Nc2ncc(C)c(-c3cnn(C)c3)n2)cc1

- IC50 [1]: 3.9 nM
Compound: Cc1ccc(CN2CCC[C@@H]2CN2CCCC2)cc1NC(=O)c1ccc(Nc2ncc(C)c(-c3ccc(OC(F)(F)F)cc3)n2)cc1

- IC50 [1]: 0.29 nM
Compound: Cc1ccc(CN2C(C)(C)CC(=O)CC2(C)C)cc1NC(=O)c1ccc(Nc2ncc(C)c(-c3ccc(OC(F)(F)F)cc3)n2)cc1

- IC50 [1]: 2 nM
Compound: Cc1ccc(CN2CCN(c3ccccc3)CC2)cc1NC(=O)c1ccc(Nc2ncc(C)c(-c3ccc(OC(F)(F)F)cc3)n2)cc1

- IC50 [1]: 1.5 nM
Compound: Cc1ccc(CN2CCc3sccc3C2)cc1NC(=O)c1ccc(Nc2ncc(C)c(-c3ccc(OC(F)(F)F)cc3)n2)cc1

- IC50 [1]: 7.2 nM
- half-life [6]: 1.6 h
Compound: CS(=O)(=O)c1ccc(C(=O)Nc2ccc(Cl)c(-c3ccccn3)c2)c(Cl)c1 [VISMODEGIB]

- IC50 [1]: 10 nM
Compound: Cc1ccc(CN2CCN(C)CC2)cc1NC(=O)c1ccc(Nc2ncc(C)c(-c3cnn(C)c3)n2)cc1

- IC50 [1]: 8.4 nM
Compound: Cc1ccc(CN2C[C@@H](C)O[C@@H](C)C2)cc1NC(=O)c1ccc(Nc2ncc(C)c(-c3cnn(C)c3)n2)cc1

- IC50 [1]: 0.45 nM
Compound: Cc1ccc(CN2CCN(C)CC2)cc1NC(=O)c1ccc(Nc2ncc(C)c(-c3ccc(OC(F)(F)F)cc3)n2)cc1

- IC50 [1]: 1.3 nM
Compound: Cc1ccc(CN2CCN(C(=O)C3CC3)CC2)cc1NC(=O)c1ccc(Nc2ncc(C)c(-c3ccc(OC(F)(F)F)cc3)n2)cc1

- IC50 [1]: 10.5 nM
Compound: Cc1ccc(CN2CCNCC2)cc1NC(=O)c1ccc(Nc2ncc(C)c(-c3ccc(OC(F)(F)F)cc3)n2)cc1

- IC50 [1]: 31.9 nM
Compound: Cc1ccc(CN(CCO)CCO)cc1NC(=O)c1ccc(Nc2ncc(C)c(-c3cnn(C)c3)n2)cc1

- IC50 [1]: 2.7 nM
Compound: Cc1ccc(CN(C2CCCCC2)C2CCCCC2)cc1NC(=O)c1ccc(Nc2ncc(C)c(-c3ccc(OC(F)(F)F)cc3)n2)cc1

- IC50 [1]: 1.3 nM
- MRT (Rattus norvegicus [16]): 4 h
- MRT last [14]: 5.1 h
Compound: Cc1cnc(Nc2ccc(C(=O)Nc3c(C)cccc3C)cc2)nc1-c1ccc(OC(F)(F)F)cc1

- IC50 [1]: 9.2 nM
Compound: Cc1ccc(CN2CCCC2)cc1NC(=O)c1ccc(Nc2ncc(C)c(-c3cnn(C)c3)n2)cc1

- IC50 [1]: 0.61 nM
- Vd [2]: 5.7 L/kg
- AUC [4]: 270 ng·h/mL
- half-life [6]: 1.1 h
- clearance [8]: 61.5 mL/min/kg
- Cmax [11]: 580 ng/mL
- MRT last [13]: 0.9 h
Compound: Cc1ccc(CN2CCN(C)CC2)cc1NC(=O)c1ccc(Nc2ncc(C)c(-c3ccncc3)n2)cc1

- IC50 [1]: 1.6 nM
Compound: Cc1ccc(CN2CC3CCCC3C2)cc1NC(=O)c1ccc(Nc2ncc(C)c(-c3ccc(OC(F)(F)F)cc3)n2)cc1 (configuration not stated)

- IC50 [1]: 18.1 nM
Compound: Cc1ccc(CNC(C)(C)C)cc1NC(=O)c1ccc(Nc2ncc(C)c(-c3cnn(C)c3)n2)cc1

- IC50 [1]: 0.43 nM
Compound: Cc1ccc(CN2CCCC2)cc1NC(=O)c1ccc(Nc2ncc(C)c(-c3ccc(OC(F)(F)F)cc3)n2)cc1
- Ratio IC50 [12]: 7

- IC50 [1]: 0.53 nM
- Vdss (Rattus norvegicus [17]): 7.4 L/kg
- CL/F [3]: 32.8 mL/min/kg
- AUC [4]: 1300 ng·h/mL
- AUC [5]: 2400 ng·h/mL
- half-life [6]: 7.2 h
- Cmax [7]: 280 ng/mL
- half-life [9]: 5.8 h
- Vdss (Rattus norvegicus [10]): 16.3 L/kg
- Cmax [11]: 1200 ng/mL
- MRT (Rattus norvegicus [16]): 4.1 h
- MRT last [14]: 6.6 h
- bioavailability [15]: 46.3%
Compound: Cc1ccc(CN2CCOCC2)cc1NC(=O)c1ccc(Nc2ncc(C)c(-c3ccc(OC(F)(F)F)cc3)n2)cc1
- Ratio IC50 [12]: 7

- IC50 [1]: 0.68 nM
- Vd [2]: 2.1 L/kg
- AUC [4]: 710 ng·h/mL
- half-life [6]: 1 h
- clearance [8]: 23.3 mL/min/kg
- Cmax [11]: 840 ng/mL
- MRT last [13]: 1.2 h
Compound: Cc1ccc(CN2CCOCC2)cc1NC(=O)c1ccc(Nc2ncc(C)c(-c3ccccc3)n2)cc1

- IC50 [1]: 0.72 nM
Compound: CCNCc1ccc(C)c(NC(=O)c2ccc(Nc3ncc(C)c(-c4ccc(OC(F)(F)F)cc4)n3)cc2)c1

- IC50 [1]: 2.4 nM
Compound: Cc1ccc(CN2CCCc3ccccc32)cc1NC(=O)c1ccc(Nc2ncc(C)c(-c3ccc(OC(F)(F)F)cc3)n2)cc1

- IC50 [1]: 0.9 nM
Compound: Cc1ccc(CNC(C)(C)C)cc1NC(=O)c1ccc(Nc2ncc(C)c(-c3ccc(OC(F)(F)F)cc3)n2)cc1

- IC50 [1]: 2 nM
Compound: Cc1ccc(CN2CCNC(=O)C2)cc1NC(=O)c1ccc(Nc2ncc(C)c(-c3ccc(OC(F)(F)F)cc3)n2)cc1

- IC50 [1]: 10.9 nM
Compound: Cc1ccc(CN(CCNC(C)C)C(C)C)cc1NC(=O)c1ccc(Nc2ncc(C)c(-c3ccc(OC(F)(F)F)cc3)n2)cc1

- IC50 [1]: 0.34 nM
Compound: Cc1ccc(CN2CCSCC2)cc1NC(=O)c1ccc(Nc2ncc(C)c(-c3ccc(OC(F)(F)F)cc3)n2)cc1
- Ratio IC50 [12]: 7

- IC50 [1]: 0.76 nM
Compound: Cc1ccc(CN2C(C)(C)CCCC2(C)C)cc1NC(=O)c1ccc(Nc2ncc(C)c(-c3ccc(OC(F)(F)F)cc3)n2)cc1

- IC50 [1]: 1.3 nM
- Vd [2]: 0.9 L/kg
- CL/F [3]: 23.9 mL/min/kg
- AUC [4]: 1200 ng·h/mL
- AUC [5]: 3800 ng·h/mL
- half-life [6]: 0.8 h
- Cmax [7]: 1500 ng/mL
- clearance [8]: 14.3 mL/min/kg
- half-life [9]: 1.4 h
- Vdss (Rattus norvegicus [10]): 2.9 L/kg
- Cmax [11]: 2100 ng/mL
- MRT last [13]: 0.81 h
- MRT last [14]: 2.4 h
- bioavailability [15]: 63.6%
Compound: Cc1ccc(CN2CCOCC2)cc1NC(=O)c1ccc(Nc2ncc(C)c(-c3cnn(C)c3)n2)cc1

- IC50 [1]: 0.44 nM
Compound: Cc1ccc(CN2CCC(O)CC2)cc1NC(=O)c1ccc(Nc2ncc(C)c(-c3ccc(OC(F)(F)F)cc3)n2)cc1

- IC50 [1]: 0.93 nM
Compound: CCCN(C)Cc1ccc(C)c(NC(=O)c2ccc(Nc3ncc(C)c(-c4ccc(OC(F)(F)F)cc4)n3)cc2)c1

- IC50 [1]: 1 nM
Compound: Cc1ccc(CN2CCCCC2)cc1NC(=O)c1ccc(Nc2ncc(C)c(-c3ccc(OC(F)(F)F)cc3)n2)cc1
- Ratio IC50 [12]: 7

- IC50 [1]: 17.5 nM
Compound: CCCN(C)Cc1ccc(C)c(NC(=O)c2ccc(Nc3ncc(C)c(-c4cnn(C)c4)n3)cc2)c1

- IC50 [1]: 10.5 nM
Compound: Cc1ccc(CN2CC3CCN(C)C3C2)cc1NC(=O)c1ccc(Nc2ncc(C)c(-c3ccc(OC(F)(F)F)cc3)n2)cc1 (configuration not stated)

- IC50 [1]: 5.6 nM
Compound: Cc1ccc(CN2CCCCC2)cc1NC(=O)c1ccc(Nc2ncc(C)c(-c3cnn(C)c3)n2)cc1

- IC50 [1]: 35.3 nM
Compound: Cc1ccc(CN(C)CCCN(C)C)cc1NC(=O)c1ccc(Nc2ncc(C)c(-c3ccc(OC(F)(F)F)cc3)n2)cc1

- IC50 [1]: 33.6 nM
Compound: Cc1ccc(CNCCN2CCCCC2)cc1NC(=O)c1ccc(Nc2ncc(C)c(-c3ccc(OC(F)(F)F)cc3)n2)cc1

- IC50 [1]: 1.6 nM
Compound: Cc1ccc(CNC2CCCC2)cc1NC(=O)c1ccc(Nc2ncc(C)c(-c3ccc(OC(F)(F)F)cc3)n2)cc1

- IC50 [1]: 0.47 nM
Compound: Cc1ccc(CN(CCO)CCO)cc1NC(=O)c1ccc(Nc2ncc(C)c(-c3ccc(OC(F)(F)F)cc3)n2)cc1
